# Source: PubChem BioAssay (The Scripps Research Institute Molecular Screening Center)
# Sampled rows, rich in hits. Any-hit rate of the full collection: about 3%.
# NPY Y1 blocker: NPY-Y1 (human) receptor antagonism. HEK293-CNG Y1 cells, membrane potential fluorescence; NPY at EC95, then isoproterenol. hit rate 1% among 200,000. AID 1040. inhibition, % at 3.6 µM. P25929;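 active means inhibition above the campaign mean inhibition of all tested compounds plus 3 SD, cut at about 20% in these data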;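 further: 0% = DMSO wells given NPY plus isoproterenol and 100% = isoproterenol alone without NPY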
#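 System: HEK293 cells with Y1 receptor plus CNG channel / Probe or stimulus: NPY 25 nM then isoproterenol 1 µM plus Ro 20-1724 25 µM / Compound: one concentration, 3.6 µM, in 0.4% DMSO / Schedule: compound incubation 1 h at room temperature, readout 45 min post-stimulation / Measured by: membrane potential fluorescence / Read-out: % inhibition of NPY effect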
# Hsp70 act: Hsp70 transcriptional activation, primary screen | HeLa Hsp70 promoter luciferase reporter, luminescence; scaled: vehicle 0, proteasome-inhibitor control 100% | activation, % at 10 µM | hit rate 0.04% among 200,000 | AID 1203;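 active means activation above the mean across all tested compounds plus 3 SD, cutoff set per campaign, cut at about 5.5% in these data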;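 further: 100% = MG132 at 30 µM as the positive control and 0% = DMSO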
# NPY1 pot ag: potentiates or activates human NPY-Y1 receptor. NPY-Y1 expressing cells, potentiator/agonist activation. hit rate 0.37% among 220,000. activation, % at 3.6 µM. P25929; in the data active means activation above about 33%, passing the limit was not always enough;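 further: cells stimulated with NPY at EC10 then isoproterenol at EC100; 0% = low agonist plus stimulus and 100% = saturating agonist plus stimulus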
# NPY2 pot ag: potentiates or activates human NPY-Y2 receptor. P49146. cells expressing NPY-Y2, potentiator/agonist read-out. activation, % at 3.6 µM. hit rate 0.45% among 220,000. AID 1359; in the data active means activation above about 27%;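 further: cells stimulated with NPY near EC25 plus isoproterenol at EC100; 0% = vehicle plus submaximal agonist and 100% = vehicle plus saturating agonist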
# Target sequence (P49146 whole entry, looked up): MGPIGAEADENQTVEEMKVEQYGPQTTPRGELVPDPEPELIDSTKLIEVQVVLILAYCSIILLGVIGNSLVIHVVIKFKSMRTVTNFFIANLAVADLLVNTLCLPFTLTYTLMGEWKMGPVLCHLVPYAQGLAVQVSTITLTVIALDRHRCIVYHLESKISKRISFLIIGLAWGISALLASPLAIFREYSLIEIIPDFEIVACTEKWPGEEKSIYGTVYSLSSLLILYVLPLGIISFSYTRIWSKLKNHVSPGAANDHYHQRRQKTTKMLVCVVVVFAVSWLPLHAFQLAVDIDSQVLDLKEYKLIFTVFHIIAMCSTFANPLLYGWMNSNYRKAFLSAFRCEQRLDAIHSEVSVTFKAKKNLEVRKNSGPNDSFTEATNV
# NPY-Y2 antag: blocks the human neuropeptide Y Y2 receptor. NPY-Y2 expressing cells, antagonist mode. inhibition, % at 2.7 µM. P49146. AID 793. hit rate 0.99% among 140,000;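 further: 0% = vehicle with agonist challenge and 100% = reference antagonist with challenge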
# Wee1 degr inh: human Wee1 degradation inhibition, primary screen. P30291. HeLa Luc-Wee1K328M stability, luciferase luminescence; 100% = proteasome inhibitor MG132 effect. reporter increase, % at 5 µM. hit rate 1.2% among 220,000. AID 1321;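 active means activation above the mean of all tested compounds plus 3 SD, set per screening run, cut at about 8.8% in these data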;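 further: cells exposed to compound for 20 h before luminescence read; 0% = DMSO alone and 100% = MG132 at 30 µM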
# NPY1 antag conf: confirmation of human neuropeptide Y receptor Y1 antagonists | shares compounds with NPY Y1 blocker | HEK293-CNG NPY-Y1, membrane potential fluorescence, cAMP; NPY challenge against isoproterenol-raised cAMP | inhibition, % at 3.6 µM | hit rate 21% among 1,200; in the data active means inhibition above about 20%;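 further: 0% = vehicle with agonist plus stimulus and 100% = stimulus alone without agonist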
# NPY-Y2 antag ct: human NPY-Y2 antagonism in NPY-Y1 counter-screen | hit rate 28% among 1,200 | HEK293 NPY-Y2 CNG membrane potential fluorescence; cells given NPY, then isoproterenol | AID 1255 | shares compounds with NPY Y1 blocker | inhibition, % at 3.6 µM;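 further: 0% = DMSO with agonist challenge and 100% = reference antagonist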
# Active calls of the source: *; nt = not tested or not shown. Unless noted, no stated cut-off is given here; in the data, active means inhibition above about 17%; inactive means the rest.
SMILES,NPY Y1 blocker,Hsp70 act,NPY1 pot ag,NPY2 pot ag,NPY-Y2 antag,Wee1 degr inh,NPY1 antag conf,NPY-Y2 antag ct
Cc1ccc(CSc2ncnc3ccccc23)cc1,17,0,-15,-7,nt,-2,nt,nt
O=C(CSc1nnc2c(n1)[nH]c1ccccc12)NCc1ccco1,1,0,7,-1,nt,-3,nt,nt
COc1cccc(C2=NN(C(=O)c3ccc(C)o3)C(O)(C(F)(F)F)C2)c1 (stereo not given),31*,0,-15,0,nt,-1,12,15
Cn1ccnc1Sc1ccc(C(N)=O)cc1[N+](=O)[O-],3,0,1,-4,nt,3,nt,nt
COc1ccc(-c2cn(-c3ccc(OC)cc3)c3[n+]2-c2ccccc2CC3)cc1,8,0,-25,16,5,2,nt,nt
N#C/C(=N\Nc1cccc2ccccc12)c1nnc2n1CCCCC2,20*,0,1,0,-1,-1,-1,3
COC(=O)c1cc(C(=O)c2ccccc2)n2c(=O)/c(=C\N(C)C)sc12,nt,nt,13,18,nt,4,nt,nt
CCCn1c(=O)c2ccccc2n2c(SCCOc3ccc(OC)cc3)nnc12,6,0,-23,-14,12,8,nt,nt
Cc1cccc(Nc2nc(-c3ccc4c(c3)OCCO4)cs2)c1,-2,0,4,0,-1,4,nt,nt
COc1cccc(NC(=O)COC(=O)c2c3c(nc4ccccc24)CCC(C)C3)c1 (stereo not given),31*,0,-3,12,16,-1,3,4
Cc1cccc2cc(CNCc3ccccc3)c(Cl)nc12,3,0,0,-5,nt,-2,nt,nt
C/C=C(/C)C(=O)OC1c2c(ccc3ccc(=O)oc23)OC(C)(C)C1OC(=O)/C(C)=C\C (stereo not given),22*,0,-13,-35,nt,-1,12,31*
CC1CC1c1ccc(/C=C(\C#N)C(=O)Nc2ccc(Cl)cc2)o1 (stereo not given),4,0,3,-5,8,3,nt,nt
CCn1nc(C(=O)Nc2ccccc2C)c(Cl)c1Cl,8,0,-31,-39,6,-1,nt,nt
CCOC(=O)Cn1c(=O)oc2cc(S(=O)(=O)NC(C)(C)CC)ccc21,nt,nt,12,5,nt,-3,nt,nt
Cc1n[nH]c(=S)n1/N=C/c1ccc(OCc2ccc(Cl)cc2Cl)cc1,1,0,19,8,12,0,nt,nt
CCc1ccc(/C=C\C(=O)N2CCc3ccccc3C2)cc1,21*,0,-21,-28,11,-2,9,10
CSc1ncc(CN2CCc3c([nH]c4ccccc34)C2c2cccc(O)c2)cn1 (stereo not given),4,0,8,20,nt,-3,nt,nt
CCC(C)Sc1nc2c(c(=O)[nH]1)C(c1cccs1)C1=C(CCCC1=O)N2 (stereo not given),22*,0,7,1,nt,2,3,9
O=C(CSc1nnc(-c2cccnc2)n1Cc1ccco1)Nc1nc(-c2ccc(F)cc2)cs1,-3,0,11,-7,2,2,nt,nt
CC(C)c1ccc(-n2c(-c3ccccc3)c[n+]3c2CCc2ccccc2-3)cc1,116*,0,-75,-21,nt,-3,112*,77*
Cc1oc(-c2ccccc2)nc1Cn1cccc1C1=NC(c2ccccc2)CO1 (stereo not given),22*,0,18,0,10,2,21*,24*
C(#Cc1ccccc1)C[N+]1(CC#Cc2ccccc2)CCCCC1,10,0,-15,3,nt,-4,nt,nt
Cc1nc(SCC(=O)Nc2c(C)n(C)n(-c3ccccc3)c2=O)[nH]c(=O)c1C,1,0,-6,5,1,-3,nt,nt
COc1ccccc1N1CCN(CC(=O)c2ccc3ccn(C(C)=O)c3c2)CC1,6,0,-12,14,4,-3,nt,nt
SMILES,NPY Y1 blocker,Hsp70 act,NPY1 pot ag,NPY2 pot ag,NPY-Y2 antag,Wee1 degr inh,NPY1 antag conf,NPY-Y2 antag ct
Clc1ccc(-c2nnc(-c3ccccc3Cl)o2)cc1,25*,0,-12,-4,7,3,8,8
CCCNc1nc(N2CCCC2)nc(N2CCCC2)n1,30*,0,-1,8,nt,1,13,11
Cc1ccc(C(=O)NCCNc2nc3cc(C)c(C)cc3cc2C)cc1,33*,0,-28,-14,nt,4,41*,65*
CC(C)CC1(C)NC(=O)N(CC(=O)Nc2cccc(S(=O)(=O)N(C)c3ccccc3)c2)C1=O (stereo not given),51*,0,-52,-20,nt,-3,46*,50*
CC(C)CC(COCc1cccc(Cl)c1)N1CCN(C(=O)c2ccc(C(F)(F)F)cc2)CCC1=O (stereo not given),27*,0,-9,-3,13,0,14,7
O=C(c1ccc(OC2CCN(C(=O)C3CC3)CC2)cc1)N(CCO)Cc1ccccc1,nt,nt,5,5,nt,-1,nt,nt
CCOC(=O)c1cc(-c2cccs2)nc2c1c(C)nn2-c1ccccn1,62*,0,-27,-22,nt,-1,47*,22*
CC(C)CN(CC(C)C)C(=O)c1cccc(S(=O)(=O)N2CCc3ccccc32)c1,29*,0,-5,-3,nt,-1,5,6
COC(=O)c1[nH]c2c(c1C)C(=O)CCC2,31*,0,-5,4,0,-1,-4,2
CC(C)(C)c1ccc(C(=O)NCC(=O)OCC(=O)c2ccc3c(c2)-c2ccccc2C3)cc1,-3,0,7,-1,0,-2,nt,nt
O=C(NCc1ccccc1)C1=C[C@@H](C2CC2)C[C@@H](OCCCCO)O1,-3,0,0,-18,nt,-3,nt,nt
CN(C)CC(=O)c1ccc(-c2ccccc2)cc1,20*,0,-22,-4,3,-3,2,7
CCN(C(=O)C(C)Cl)c1ccccc1 (stereo not given),-4,0,15,1,nt,-1,nt,nt
O=C(CCCOc1ccc(Cl)cc1Cl)N1CCN(c2ccccn2)CC1,24*,0,-28,-14,11,-1,8,11
CC(C)C(=O)N1CCN(c2ccc(NC(=O)c3ccc([N+](=O)[O-])o3)cc2)CC1,6,1,-9,-12,nt,1,nt,nt
COCCSc1nnc(NC(=O)C2CC(=O)N(c3ccc(Cl)cc3)C2)s1 (stereo not given),1,0,-16,-21,nt,9,nt,nt
Cc1cc(C)cc(OCC(=O)NCc2nc(-c3ccccc3)no2)c1,29*,0,-50,-19,15,0,15,11
Cc1cc(C)c2c(c1)/C(=N\N=c1\sc3ccccc3n1C)C(=O)N2,nt,nt,32,10,nt,0,nt,nt
COc1nc(OC/C(N)=N/O)nc(N2CCOCC2)n1,-3,0,15,11,1,0,nt,nt
O=C(NC(=S)NCc1ccccc1)c1ccc2c(c1)OCO2,21*,0,-12,-7,9,0,9,9
